B1: tRNA (parent)
chain: GUUCCGUUGGCGUAAUGGUAACGCGUCUCCCUCCUAAGGAGAAGACUGCGGGUUCGAGUCCCGUACGGAACG

Variants at the floor of the assay were thinned out.

Consider 38 variants from the RNAGym collection of RNA variant scans (doi:10.1126/science.aae0568).

In the series the parent is B1. The series can be described thus: yeast fitness relative to wild type (ratio to wild type); higher = fitter; tRNA-Arg(CCU), competitive growth, 37 C, YPD. The method, boiled down: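 A pool of Saccharomyces cerevisiae strains, each with a tRNA-Arg(CCU) gene variant at the native genomic locus, was competed in YPD at 37°C for 24 hours across six parallel replicates. The variants had been chemically synthesised at a 3% per-site mutation rate over 69 sites, and gene amplicons before and after competition were read by 100-nucleotide paired-end sequencing. Darwinian fitness relative to wild type rested on changes in genotype frequencies. Genotypes required ≥ 100 starting reads, and estimates < 0.5 were set to 0.5.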
For GUUCCGUUGGCGUAAUGGUAACGCGUCUCCCGCCUACGGAGAAGACUGCGGGUUCGCGUCCCAUACGGAACG [U32G A37C A57C G63A], the yeast fitness was no more than 0.5. As for GUUCCGUAGGCGUAAUGGUAACGCGUCUCCCUCCUAGGGAGAAGACUGCGGGUUCGAGUCCCGUACGGAACG [U8A A37G], the yeast fitness was no more than 0.5. As for GUCCCGUUGGCGUAAUUGUAACGCGUCUCCAUCCUAAGGAGAAGACUGCGGGUUCGAGUCCCGUACGGAACG [U3C G17U C31A], the figure is no more than 0.5; as for GUUCAGUUGGCGUAAUGGUAACGCGUCUCCCUCCUAAGGAGAAGACUGCGGGUUCGAGUCUCGUACGGAACG [C5A C61U], 0.966. As for GUUCCGUUGGCGUAAUGGUAACGUGUCUCCAUCCUAAGGAGAAGACUGUGGGUUCGCGUCCCGUACGGAACG [C24U C31A C49U A57C], the figure is no more than 0.5; as for GUUCGGUUGGCGUAAUGGUAACGCGUCUCCCUCCUAAGGAGAAGACCGCGGGUUCGAGUCCCGUACGGAACG [C5G U47C], 0.745. As for GUUCCGUUGGGGUAAAGGUAACGCGUCUCCCUCCUAAGGAGGAGACUGCGGGUUCGUGUCCCGUACGGAACG [C11G U16A A42G A57U], the figure is no more than 0.5; as for GUUCCGUUGGCGUAAUGGUAACGCGUCUCCUUCCUAAGGAGAAAUCCGCGGGUUCGAGUCCCGUACGGAACG [C31U G44A A45U U47C], 0.607. As for GUUCCGUUGGCGUAAUGGUAACGCGCCUCCCUCCUAAGGAGAAGACUGCGGGUUAGAGUCCCGUACGGAACG [U26C C55A], the yeast fitness is 0.65. As for GUUGCGUUGGCGUAAGGGUAACGCGUCUCUCUCAUAAGGAGAAGACUGCGGGGUCGAGUCCCGUACGGAACG [C4G U16G C30U C34A U53G], the figure is no more than 0.5; as for GUUCCGUUGGGGUAAUGGUAACGCGUCUCCCGCCUAAGGAGAAGACUGCGGGUUCGCGUCCUGUACGGAACG [C11G U32G A57C C62U], 0.643; as for GUUCGGUUGGCGUAAUGGUAACGCGUCUCCCUCGUAAGGAGAAGACAGCGGGUUCGAGUCCAAUACGGAACG [C5G C34G U47A C62A G63A], no more than 0.5.

As to GUUCCGUUGGCGUAAUGGUGACGCGUCUGCCUCCUAAGGGGAAGACUGGGGGUUCGAGUCCCGUACGGAACG [A20G C29G A40G C49G], the yeast fitness is no more than 0.5. As for GUUCCGUUGGCGUAAUGGUAACGCGUCUCCGUCCUAAGGAGAAGAGUGCGGGUUCGAGUCGCGUACGGUACG [C31G C46G C61G A69U], the figure is no more than 0.5; as for GUUCCGUUGGCGUAAUGGUAACGCGUCUCCCUCCUAAGGAGAAAACUGCGGGUUCGAGUGCCGCACGGAACG [G44A C60G U64C], no more than 0.5. As to GUUCCGUUGGCGGAAUGGUAACGCGUCUCCCUCCUAAGGAGAAGACUGGCGGUUCGAGUGCAGUACGGAACG [U13G C49G G50C C60G C62A], the yeast fitness was no more than 0.5. As for GUCCCGUUGGCGUAAUGGUAACGCGUCUCCCUCCUAAGGAGAAGUCUGCGGGUUCGAGUCCCGUACGGAACG [U3C A45U], the figure is 0.999; as for GUUUCGUUGACGUAAUGGUAACGCGUCUCCCUCCUUAGGAGAAGACUGCGGGUUCGAGUCCCGUACGGAACG [C4U G10A A36U], no more than 0.5. As for GUUCCGUUGGCGCAAUGGUAACGCGUCUCCUUCCUAAGGAGAAGACUGCGGGUUCGAGUCCAAUACGGAACG [U13C C31U C62A G63A], the figure is no more than 0.5; as for GUUCCAUUGGCCUAAAGGUAACGCGUCUCCCUCCUAAGGAGAAGACUGCGGGUUCGAGUCCCGUACGGAACG [G6A G12C U16A], 0.799. Turning to GUUCGGUUGGCGUAAUGGUAACGCGUCUACCUCCUAAGGAGAAGACUACGGGUUCGAGUCCCGUACGGAACG [C5G C29A G48A], the yeast fitness is no more than 0.5.

With GUACCGUUGGCGUAAUGGUAGCGCGUCUCCCUCCUAAGGAGAAGACUGCGGGUUCGAGUCCCGUACGGAACG [U3A A21G], the yeast fitness was found to be 0.926. For GUUCCGUAGGCGUAUUGGUAACGCGUCUCCCUCUUAAGGAGAAGACUGCGGGUUCGAGUCCCGGACGGAACG [U8A A15U C34U U64G], the yeast fitness was no more than 0.5.

Regarding GUUCCGUUGGCGGAACGGUAACGCGUCUCCCUCCUAAGCAGAAGACUGCGGGUUCGAGUCCCGUGCGGAACG [U13G U16C G39C A65G], the yeast fitness was no more than 0.5. As for GGUCCGCUGGCGUAAUGGUAACGCGUCUCCCUCCUACGGAGAAGACUGCGGGUUCGAGCCCCGUACGGAACG [U2G U7C A37C U59C], the figure is no more than 0.5; as for GUUCCGUUGGCGUAAUGGUAACGCGUCUCCCUCUUAAGGAGAAGACGGCGGGUUCGACUCCCGUACGGAACG [C34U U47G G58C], 0.518. As for GUUCCGUUGGCGUAAUGGUAACGCGUGUCCCUCGUAAGGAGAAGACUGCGGGUUCGAGUCCCGUACGGAACG [C27G C34G], the figure is no more than 0.5; as for GUUGCGUUGGCGUAAUGGUUACGCGUCUCCCUCCUAAGGAGAAGACUGCAGGUUCGACUCCCGUAUGGAACG [C4G A20U G50A G58C C66U], no more than 0.5; as for GUUCCGUUGGCGUAAUGGUAACGCGUCUCGCUCCUAAGGAGAAGACUGCGGGUUCGAGACCCGUACGGAACG [C30G U59A], 0.595. As for GUUCCGUUGGCGAAAUGGUAACGCGUGUCCCUCCUAAGGGCAAGACUGCGGGUUCGAGUCCCGUACGGAACG [U13A C27G A40G G41C], the figure is 0.741. With GUUCCGUUGGCGUAAUAGUAACGCGUGUCCAUCCUAAGGAGAAGACUGCGGGUUCGAGUCCCGUACGGAACG [G17A C27G C31A], the yeast fitness is no more than 0.5. As to GUUCGGUUGGCGUAAUGGUAACGCGUCUCCCUCCUAAGGAGAAGCCUGCGGGUUCGAGUCCCGUACGGACCG [C5G A45C A70C], the yeast fitness was found to be 0.725.

As to GUUCCGUUGGCGUAAUGGUAACGCGUCUCCCUCCUUGGGCGAAGACUGCGGGUUCGAGUCCCGUACGGAACG [A36U A37G A40C], the yeast fitness is no more than 0.5. As for GUUCCGUUGGCGUAAUGGUAACGCGUCUCCUUCCUAAGGAGAAGACUGCGGGUUCGAGUACCGUACGGAACG [C31U C60A], the figure is 0.563. As for GUUCCGUUGGCGUAAUGGUGACGUGACUCCCUCCUAAGGAGAAGACUGCGGGUUCGAGUCGCGUCCGGAACG [A20G C24U U26A C61G A65C], the figure is 0.567; as for GUUCCGUUGGCGUCAUGGUAACGCGUCUCCCUCCUAAGGUGAAGACUGCGGGUUCCAGUCCCGUACUGAACG [A14C A40U G56C G67U], no more than 0.5.

As to GUUCGGUUGGCGCAAUGGUAACGCGUCUUCCUCCUAAGGAGAAGACUGCGGGUUCGAGUCCUGUACGGAACG [C5G U13C C29U C62U], the yeast fitness is no more than 0.5. As for GUUCCGUUGGCGUAAUGGUAACGGGUCUCUCUCUUAAGGAGAAGACUGCGGGUUAGAGUCCCGUACGGAACG [C24G C30U C34U C55A], the figure is no more than 0.5.
